Consider 18 molecules from ChEMBL document CHEMBL1125799, “Gossypol and derivatives: a new class of aldose reductase inhibitors” (J Med Chem, 1991).

pKi: −log10 of the molar value.

Broadly, the pKi is the Ki on a negative log10 scale, so that one unit is a factor of ten. A low value points to a large Ki.

In the first test the target is T1, Aldo-keto reductase family 1 member B1 (Homo sapiens, UniProt P15121). Nature of the test: The compound was tested for inhibitory activity against Aldose reductase from human placenta. In a few lines:
(§1)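 Aldose reductase purified from human placenta, with NADP present throughout purification and storage, kept at –20 °C. Assay in 0.1 M sodium phosphate pH 7 with 10 mM D,L-glyceraldehyde substrate and 0.1 mM NADPH at 25 ± 1 °C. NADPH oxidation followed as A340 decrease. Initial rates corrected for the rate without aldehyde substrate. Ki derived from Dixon plots.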
`COc1c(-c2c(C)cc3c(C(C)C)c(O)c(O)c(CO)c3c2OC)c(C)cc2c(C(C)C)c(O)c(O)c(CO)c12` showed a pKi of 5.37.

The molecule `COc1c(OC)c(C=O)c2c(OC)c(-c3c(C)cc4c(C(C)C)c(OC)c(OC)c(C=O)c4c3OC)c(C)cc2c1C(C)C` gave a pKi of 4.25.

Molecule `COc1c(-c2c(C)cc3c(C(C)C)c(O)c(O)c(C#N)c3c2OC)c(C)cc2c(C(C)C)c(O)c(O)c(C#N)c12` gave a pKi of 5.55.

`Cc1cc2c(C(C)C)c(O)c(O)c(C#N)c2c(OC(=O)C(C)(C)C)c1-c1c(C)cc2c(C(C)C)c(O)c(O)c(C#N)c2c1OC(=O)C(C)(C)C` had a pKi of 5.60.

On to `C/C=C/C(=O)Oc1c(-c2c(C)cc3c(C(C)C)c(O)c(O)c(C#N)c3c2OC(=O)/C=C/C)c(C)cc2c(C(C)C)c(O)c(O)c(C#N)c12`, for which the pKi was 5.89.

Regarding `COc1c(OC)c(C=O)c2c(O)c(-c3c(C)cc4c(C(C)C)c(OC)c(OC)c(C=O)c4c3O)c(C)cc2c1C(C)C`, the pKi is 5.01.

In turn, `Cc1cc2c(C(C)C)c(O)c(O)c(/C=N/O)c2c(O)c1-c1c(C)cc2c(C(C)C)c(O)c(O)c(/C=N/O)c2c1O` had a negative-log Ki (pKi) of 5.11.

Regarding `Cc1cc2c(C(C)C)c(O)c(O)c3c2c(c1-c1c(C)cc2c(C(C)C)c(O)c(O)c4c2c1OC4=N)OC3=N`, the pKi is 5.03.

Consider `COc1c(O)c(C=O)c2c(O)c(-c3c(C)cc4c(C(C)C)c(OC)c(O)c(C=O)c4c3O)c(C)cc2c1C(C)C` [6,6'-METHOXYGOSSYPOL], for which the negative-log Ki (pKi) is 5.82.

Molecule `Cc1cc2c(C(C)C)c(O)c(O)c(C=O)c2c(O)c1-c1c(C)cc2c(C(C)C)c(O)c(O)c(C=O)c2c1O` [GOSSYPOL] showed a pKi of 6.30.

Another test deals with T1, Aldo-keto reductase family 1 member B1. Nature of the test: The compound was tested for inhibitory activity against aldose reductase from human placenta. In a few lines: as §1
On to `Cc1cc2c(C(C)C)c(O)c(O)c3c2c(c1-c1c(C)cc2c(C(C)C)c(O)c(O)c4c2c1OC4=O)OC3=O`, for which the pKi is 6.82.

`COc1c(OC)c2c3c(c(-c4c(C)cc5c(C(C)C)c(OC)c(OC)c6c5c4OC6=O)c(C)cc3c1C(C)C)OC2=O` gave a pKi of 4.32.

Turning to `COc1c(-c2c(C)cc3c(C(C)C)c(O)c(O)c(C=O)c3c2OC)c(C)cc2c(C(C)C)c(O)c(O)c(C=O)c12`, the pKi is 6.51.

For `CCC(=O)Oc1c(-c2c(C)cc3c(C(C)C)c(O)c(O)c(C#N)c3c2OC(=O)CC)c(C)cc2c(C(C)C)c(O)c(O)c(C#N)c12`, the pKi is 5.17.

In turn, `CCCCCC(=O)Oc1c(-c2c(C)cc3c(C(C)C)c(O)c(O)c(C#N)c3c2OC(=O)CCCCC)c(C)cc2c(C(C)C)c(O)c(O)c(C#N)c12` had a pKi of 5.51.

In turn, `CC(=O)Oc1c(-c2c(C)cc3c(C(C)C)c(O)c(O)c(C#N)c3c2OC(C)=O)c(C)cc2c(C(C)C)c(O)c(O)c(C#N)c12` gave a pKi of 5.14.

`CCCCC(=O)Oc1c(-c2c(C)cc3c(C(C)C)c(O)c(O)c(C#N)c3c2OC(=O)CCCC)c(C)cc2c(C(C)C)c(O)c(O)c(C#N)c12` had a negative logarithm of the Ki (pKi) of 5.33.

`CCCC(=O)Oc1c(-c2c(C)cc3c(C(C)C)c(O)c(O)c(C#N)c3c2OC(=O)CCC)c(C)cc2c(C(C)C)c(O)c(O)c(C#N)c12`: the pKi is 5.28.
